Activity calls are given as the source filed them. No cut-off for these calls is given here.
Tests used:
[1] = Inhibition of glucose induced insulin secretion from rat Pancreatic islet assessed as percentage of residual insulin release at 10 uM; assay type: functional
Summary of the method: (§1)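 Isolated rat pancreatic islets incubated with 16.7 mM glucose and drug at 0.1–50 μM. Result is insulin release as a percentage of residual release, mean ± SEM (n).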

[2] = Inhibition of glucose induced insulin secretion from rat Pancreatic islet assessed as percentage of residual insulin release at 0.1 uM; assay type: functional
Summary of the method: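 Isolated rat pancreatic islets incubated with test drug in the presence of 16.7 mM glucose. Insulin release was measured and expressed as percentage of residual insulin release, given as mean ± SEM with number of determinations (n).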

[3] = Inhibition of glucose induced insulin secretion from rat Pancreatic islet assessed as percentage of residual insulin release at 50 uM; assay type: functional; summary of the method: as §1
[4] = Myorelaxant effect in Wistar rat uterus smooth muscle assessed as inhibition of contractions induced by bolus of oxytocin injected in superfusion system at 100 uM; assay type: functional; design: scale not given: the % may be the effect or the level left
Summary of the method: (§2)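 Uteri from fed Wistar rats (150–200 g) given diethylstilboestrol dipropionate i.m. the day before. Tissue superfused; after 30 min stabilization, 20 mU oxytocin boluses given every 10 min until contractions (AUC) were constant. Three or more boluses per drug concentration (10, 50, 100 μM). Mean AUC expressed as percentage of the drug-free response.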

[5] = Myorelaxant effect in Wistar rat uterus smooth muscle assessed as inhibition of contractions induced by bolus of oxytocin injected in superfusion system at 10 uM; assay type: functional; design: scale not given: the % may be the effect or the level left; summary of the method: as §2
[6] = Myorelaxant effect in Wistar rat uterus smooth muscle assessed as inhibition of contractions induced by bolus of oxytocin injected in superfusion system at 50 uM; assay type: functional; design: scale not given: the % may be the effect or the level left; summary of the method: as §2
[7] = Myorelaxant effect in KCl-induced precontracted rat aorta ring VSMC; assay type: functional, tissue-based
Summary of the method: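 Rat aortic rings precontracted with 30 mM KCl. EC50 is the drug concentration giving 50% relaxation, mean ± SEM (n).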

[8] = Inhibition of glucose induced insulin secretion from rat Pancreatic islet assessed as percentage of residual insulin release; assay type: functional; summary of the method: as §1
[9] = Myorelaxant effect in Wistar rat uterus smooth muscle assessed as inhibition of contractions induced by continuous superfusion of oxytocin in presence of 10 uM ATP-sensitive potassium channel blocker glibenclamide; assay type: functional
Summary of the method: (§3)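 Rat uterus continuously superfused with 50 mU/L oxytocin. Mean of three contraction AUCs set as 100%, then drug added at increasing concentrations, with no glibenclamide or with 1 or 10 μM glibenclamide present continuously. EC50 is the concentration giving 50% residual contraction, mean ± SEM (n).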

[10] = Myorelaxant effect in Wistar rat uterus smooth muscle assessed as inhibition of contractions induced by continuous superfusion of oxytocin in absence ATP-sensitive potassium channel blocker glibenclamide; assay type: functional; summary of the method: as §3
[11] = Myorelaxant effect in Wistar rat uterus smooth muscle assessed as inhibition of contractions induced by continuous superfusion of oxytocin in presence of 1 uM ATP-sensitive potassium channel blocker glibenclamide; assay type: functional; summary of the method: as §3
Rattus norvegicus [12] = species on record: Rattus norvegicus; test: Activation of ATP-sensitive potassium channel in glucose and extracellular calcium evoked rat pancreatic islets assessed as increase in 86Rb outflow measured per min at 50 uM
Summary of the method: (§4)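 Prelabeled rat pancreatic islets, perifused throughout with 5.6 mM glucose and extracellular Ca2+. Drug added at 10 or 50 μM, then withdrawn. Read-out is the increase in 86Rb outflow rate, in %/min. Six individual experiments.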

Rattus norvegicus [13] = species on record: Rattus norvegicus; test: Activation of ATP-sensitive potassium channel in glucose and extracellular calcium evoked rat pancreatic islets assessed as reduction in 45Calcium outflow at 50 uM
Rattus norvegicus [14] = species on record: Rattus norvegicus; test: Activation of ATP-sensitive potassium channel in glucose and extracellular calcium evoked rat pancreatic islets assessed as reduced 45Calcium outflow at 50 uM in presence of extracellular potassium ion; design: scale not given: the % may be the effect or the level left
Summary of the method: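 Prelabeled, perifused rat pancreatic islets exposed throughout to 2.8 mM glucose and extracellular Ca2+. Extracellular K+ raised suddenly from 5 to 50 mM, with or without 50 μM drug in the basal medium. Read-out is the magnitude of the increase in 45Ca outflow, in %/min.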

Rattus norvegicus [15] = species on record: Rattus norvegicus; test: Activation of ATP-sensitive potassium channel in glucose and extracellular calcium evoked rat pancreatic islets assessed as increase in 86Rb outflow measured per min; summary of the method: as §4
Rattus norvegicus [16] = species on record: Rattus norvegicus; test: Activation of ATP-sensitive potassium channel in glucose and extracellular calcium evoked rat pancreatic islets assessed as increased 86Rb outflow at 50 uM by radioisotopic and fluorimetric method in presence of 10 uM ATP-sensitive potassium channel blocker glibenclamide
Summary of the method: (§5)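 Prelabeled, perifused rat pancreatic islets in 5.6 mM glucose with extracellular Ca2+. Drug given at 10 or 50 μM with 10 μM glibenclamide present continuously in the medium. Read-out is 86Rb outflow rate. Six individual experiments.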

Rattus norvegicus [17] = species on record: Rattus norvegicus; test: Activation of ATP-sensitive potassium channel in glucose and extracellular calcium evoked rat pancreatic islets assessed as increased 86Rb outflow at 10 uM by radioisotopic and fluorimetric method in presence of 10 uM ATP-sensitive potassium channel blocker glibenclamide; summary of the method: as §5
Rattus norvegicus [18] = species on record: Rattus norvegicus; test: Activation of ATP-sensitive potassium channel in rat pancreatic islets assessed as decrease in insulinotropic glucose concentration-mediated cytosolic calcium level by fluorimetry
Rattus norvegicus [19] = species on record: Rattus norvegicus; test: Activation of ATP-sensitive potassium channel in glucose and extracellular calcium evoked rat pancreatic islets assessed as decrease in insulin output at 50 uM; details: TDE = time-dependent effect
Rattus norvegicus [20] = species on record: Rattus norvegicus; test: Activation of ATP-sensitive potassium channel in extracellular calcium deprived and glucose evoked rat pancreatic islets assessed as reduction in 45Calcium outflow at 50 uM
Rattus norvegicus [21] = species on record: Rattus norvegicus; test: Activation of ATP-sensitive potassium channel in glucose and extracellular calcium evoked rat pancreatic islets assessed as increase in 86Rb outflow measured per min at 10 uM; summary of the method: as §4
[22] = Dissociation constant, pKa of the compound; assay type: physicochemical
Summary of the method: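 pKa determined by UV spectrophotometry at 25 °C. Spectra recorded in aqueous buffers from pH 5 to 12.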

[23] = Inhibition of glucose induced insulin secretion from rat Pancreatic islet assessed as percentage of residual insulin release at 1 uM; assay type: functional; summary of the method: as §1
Rattus norvegicus [24] = species on record: Rattus norvegicus; test: Activation of ATP-sensitive potassium channel in rat aorta rings assessed as increased 86Rb outflow at 100 uM in absence of ATP-sensitive potassium channel blocker glibenclamide; assay type: tissue-based
Summary of the method: (§6)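 Prelabeled rat aortic rings perifused throughout with or without 10 μM glibenclamide. Drug applied at 100 μM. Read-out is 86Rb outflow. Four to five individual experiments.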

Rattus norvegicus [25] = species on record: Rattus norvegicus; test: Activation of ATP-sensitive potassium channel in rat aorta rings assessed as increased 86Rb outflow at 100 uM in presence of 10 uM ATP-sensitive potassium channel blocker glibenclamide; assay type: tissue-based; summary of the method: as §6

`CC(C)CC1=NS(=O)(=O)c2cc(F)ccc2N1` showed an Activity [1] of 75.3%.
In the case of `CC(C)NC1=NS(=O)(=O)c2cc(Br)ccc2N1`, the Activity [1] is reported as 8.1%, the Activity [2] is reported as 91% and the Activity [3] is reported as 6.7%.
With `CC(C)SC1=NS(=O)(=O)c2ccc(Cl)cc2N1` the Activity [1] was 80.2% and the Activity [3] was 44%.
Work on `CC(N/C(=N\C#N)Nc1ccncc1)C(C)(C)C` (racemic) [PINACIDIL ANHYDROUS] yielded an Activity [4] of 38.1%, an Activity [5] of 44.9% and an Activity [6] of 42.7%. The EC50 [7] was 0.62 µM, the IC50 [8] was 202 µM and the EC50 [9] was 28.3 µM. For the same compound, the EC50 [10] was 1.3 µM and the EC50 [11] was 8.1 µM.
With `Cc1ccc2c(c1)S(=O)(=O)N=C(OC(C)C)N2` the Activity [1] was 79.5%.
Work on `CC(C)SC1=NS(=O)(=O)c2ccccc2N1` yielded an Activity [1] of 93.9%.
`CC(C)OC1=NS(=O)(=O)c2cc(Cl)ccc2N1` showed an Activity [4] of 68.7%, an Activity [5] of 88% and an Activity (Rattus norvegicus [12]) of 1.32%. The Activity (Rattus norvegicus [13]) was “Active”, the Activity (Rattus norvegicus [14]) was 1.12% and the Activity (Rattus norvegicus [15]) was “Dose-dependent effect”. The Activity (Rattus norvegicus [16]) was “inactive”, the Activity [6] was 85.8% and the Activity [1] was 77.3%. For the same compound, the EC50 [7] was 22.7 µM, the IC50 [8] was 19.1 µM and the Activity (Rattus norvegicus [17]) was “inactive”. The Activity (Rattus norvegicus [18]) was “Active”, the Activity (Rattus norvegicus [19]) was “tde” and the Activity [3] was 17.5%. For the same compound, the Activity (Rattus norvegicus [20]) was “inactive”, the Activity (Rattus norvegicus [21]) was 0.23% and the pKa [22] was 8.
In the case of `COc1ccc2c(c1)S(=O)(=O)N=C(OC(C)C)N2`, the Activity [1] is reported as 80.8%.
In the case of `CC(C)CSC1=NS(=O)(=O)c2cc(Cl)ccc2N1`, the EC50 [7] is reported as 6.2 µM and the EC50 [10] is reported as 13.5 µM.
In the case of `CC(C)NC1=NS(=O)(=O)c2ccc(Cl)cc2N1`, the Activity [1] is reported as 7.5%, the Activity [2] is reported as 76.7% and the Activity [3] is reported as 6.4%.
Work on `CC(C)OC1=NS(=O)(=O)c2cc(Cl)c(Cl)cc2N1` yielded an Activity [1] of 73.7%.
For `CC(C)SC1=NS(=O)(=O)c2cc(F)ccc2N1`, the Activity [1] was 88.7% and the Activity [3] was 55.1%.
Compound `CC(C)OC1=NS(=O)(=O)c2cc(Br)ccc2N1` has an Activity [1] of 62.5%.
With `CC(C)CC1=NS(=O)(=O)c2cc(Br)ccc2N1` the Activity [1] was 61.8% and the Activity [23] was 85.8%.
Compound `CC(C)OC1=NS(=O)(=O)c2cc(F)ccc2N1` has an Activity [1] of 87.5% and an Activity [3] of 44.1%.
`CC(C)CC1=NS(=O)(=O)c2ccccc2N1` showed an Activity [1] of 85.2%.
With `COc1ccc2c(c1)S(=O)(=O)NC(NC(C)C)=N2` the Activity (Rattus norvegicus [13]) was “Active”, the Activity [1] was 8.5% and the Activity (Rattus norvegicus [19]) was “tde”. For the same compound, the Activity [3] was 4.4% and the Activity (Rattus norvegicus [20]) was “inactive”.
Compound `CC(C)SC1=NS(=O)(=O)c2cc(Cl)ccc2N1` has an Activity [4] of 2.3%, an Activity [5] of 98.8% and an Activity [6] of 54.7%. It also gave an Activity [1] of 104%, an EC50 [7] of 23 µM and an IC50 [8] of 50 µM. For the same compound, the EC50 [10] was over 30 µM, the Activity [3] was 51.3% and the pKa [22] was 7.01.
`Cc1ccc2c(c1)S(=O)(=O)N=C(NC(C)C)N2` gave an Activity [1] of 8.5%, an Activity [23] of 71.3% and an Activity [3] of 3.5%.
For `CC(C)NC1=NS(=O)(=O)c2cc(F)ccc2N1`, the Activity [1] was 3.7% and the Activity [3] was 3.3%.
For `Cc1ccc2c(c1)S(=O)(=O)N=C(SC(C)C)N2`, the Activity [1] was 77%.
Compound `CC1=Nc2ccc(Cl)cc2S(=O)(=O)N1` [DIAZOXIDE] has an Activity [4] of 67.7%, an Activity [5] of 93.8% and an Activity [6] of 76.3%. For the same compound, the IC50 [8] was 18.4 µM and the EC50 [10] was over 30 µM.
For `CC(C)NC1=NS(=O)(=O)c2ccccc2N1`, the Activity [1] was 34.9% and the Activity [23] was 73.7%.
In the case of `CC(C)SC1=NS(=O)(=O)c2cc(Br)ccc2N1`, the Activity [1] is reported as 90.3% and the Activity [3] is reported as 47.3%.
`CC(C)SC1=NS(=O)(=O)c2cc(Cl)c(Cl)cc2N1` showed an Activity [1] of 70% and an Activity [3] of 12.9%.
For `O=S1(=O)N=C(SCc2ccccc2)Nc2ccc(Cl)cc21`, the EC50 [7] was 5.4 µM and the EC50 [10] was 11.7 µM.
Compound `CC(C)NC1=NS(=O)(=O)c2cc(Cl)ccc2N1` has an Activity [4] of 75.6%, an Activity [5] of 94.4% and an Activity [6] of 95%. For the same compound, the IC50 [8] was 0.55 µM.
For `CC(C)CC1=NS(=O)(=O)c2cc(Cl)ccc2N1`, the Activity [4] was 55%, the Activity [5] was 73.9% and the Activity [6] was 64.7%. The Activity [1] was 43.2%, the EC50 [7] was 5.8 µM and the IC50 [8] was 5.8 µM. The Activity (Rattus norvegicus [24]) was “Active”, the Activity [3] was 21% and the Activity (Rattus norvegicus [25]) was “inactive”. For the same compound, the pKa [22] was 8.52.
Work on `CC(SC1=NS(=O)(=O)c2cc(Cl)ccc2N1)c1ccccc1` (racemic) yielded an EC50 [7] of 5.4 µM, an EC50 [9] of 24.2 µM and an EC50 [10] of 4.4 µM. It also gave an EC50 [11] of 6.8 µM.
`CC(C)[S+]([O-])C1=NS(=O)(=O)c2cc(Cl)ccc2N1` (stereo not given) gave an Activity [1] of 92.3% and an Activity [3] of 89.8%.
With `CC(C)SC1=NS(=O)(=O)c2ccc(Br)cc2N1` the Activity [1] was 87% and the Activity [3] was 33.8%.
With `CC(C)OC1=NS(=O)(=O)c2ccccc2N1` the Activity [1] was 90.4%.
